HSF-1 act – increases HSF-1 driven luciferase reporter signal; NIH3T3-HGL HSF-1 luciferase reporter, MG132, 8 h; 100% = twice DMSO control signal; activation, % at 9 µM; 300,000 tested, 1.7% active; AID 504408;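 active means mean replicate activation of at least 50% with a set share of replicates each reaching 50%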;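 further: 0% = median of the neutral control wells and 100% = twice that signal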
ALR H2O2 inh – inhibitors of human sulfhydryl oxidase ALR | P55789 | inhibition, % (test concentration not listed) | purified ALR, DTT oxidation, H2O2 HRP-luminol luminescence | 290,000 tested, 3.8% active | AID 485317;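 active means mean replicate inhibition above about 79%, with every replicate also reaching it, limit read from the data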
Target sequence (P55789 whole entry, looked up): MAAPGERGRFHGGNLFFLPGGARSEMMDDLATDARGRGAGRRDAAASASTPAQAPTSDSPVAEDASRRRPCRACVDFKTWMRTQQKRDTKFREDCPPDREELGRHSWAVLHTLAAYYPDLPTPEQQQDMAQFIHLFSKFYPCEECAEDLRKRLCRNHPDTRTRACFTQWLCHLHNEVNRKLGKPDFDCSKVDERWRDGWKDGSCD
HSF1 inhib – HSF1 inhibition | NIH3T3-HGL HSE-luciferase, MG132-induced, luminescence 8 h; hits give low values | activity change, negative = inhibition, % at 7.5 µM (by protocol) | 300,000 tested, 0.77% active | AID 2098;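 active means more than half of replicate wells show activity change below -50%, luminescence cut by over half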;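 further: luciferase reports HSF-1 transcriptional activity via heat shock element; 0% = median of DMSO wells and -100% = zero luminescence signal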
HCV core dimer – HCV core protein dimerization inhibition | TR-FRET GST/Flag-core106 dimerization, 1536-well | inhibition, % at 5 µM | 300,000 tested, 0.33% active;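 active means inhibition above the mean of all tested compounds plus 3 SD, set per screening campaign, cut at about 45% in these data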
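Assay system – GST-tagged and Flag-tagged HCV core protein residues 1-106 · Quantity – core106 proteins, GST 13.5 nM and Flag 17 nM · Benchmarks – unlabelled core106 and no-GST-core106 wells · Read-out basis – percent inhibition of core106 dimerization signal · Detection – time-resolved FRET, ex 340 nm, em 617 and 671 nm · Schedule – 4 h at 22.5 °C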
PHOSPHO1 block – blocks human PHOSPHO1 phosphatase activity | Q8TCT1 | recombinant PHOSPHO1, absorbance phosphatase assay | inhibition, % at 13.3 µM | 290,000 tested, 1.1% active; in the data active means inhibition above about 60%
Target sequence (Q8TCT1 whole entry, looked up): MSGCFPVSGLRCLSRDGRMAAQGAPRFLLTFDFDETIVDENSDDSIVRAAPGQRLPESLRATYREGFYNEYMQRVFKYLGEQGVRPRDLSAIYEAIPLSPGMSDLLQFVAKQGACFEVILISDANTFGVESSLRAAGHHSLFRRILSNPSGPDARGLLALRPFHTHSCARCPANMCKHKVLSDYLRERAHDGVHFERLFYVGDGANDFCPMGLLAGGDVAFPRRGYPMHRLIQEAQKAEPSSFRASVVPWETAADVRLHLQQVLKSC
AI-2 QS mod – modulates the Vibrio harveyi AI-2 quorum sensing system; Vibrio harveyi JMH597 AI-2 luminescence/OD600 ratio, 9 h; hits give low values; strain lacks LuxN and CqsS sensors; 0 = neutral-control median; activity change, % at 7.5 µM; 300,000 tested, 0.4% active; AID 2094; in the data active means activity change below about -75%, passing the limit was not always enough;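 further: luminescence divided by OD600 gain over 9 h not by final OD600 alone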
Starred values were filed as active, the others as inactive; / = not tested or not shown. Hits are enriched below; roughly 6.8% of the tested compounds scored in any of these assays.

SMILES	HSF-1 act	ALR H2O2 inh	HSF1 inhib	HCV core dimer	PHOSPHO1 block	AI-2 QS mod
O=C(NCCN1C(=O)S/C(=C\c2cccs2)C1=O)[C@H](Cc1ccccc1)N1C(=O)c2ccccc2C1=O	-2	-1	4	23	1	15
CC(C)c1cccc(C(C)C)c1NC(=O)c1ccccc1	-5	/	1	-6	-30	15
COc1cccc(CNc2ccc(F)c([N+](=O)[O-])c2)c1O	45	98*	36	-8	29	-1
Cc1cc(NC(=O)Cn2cnc3sc(C)c(C)c3c2=O)no1	/	-2	/	/	/	/
COc1cc2c(=O)n(Cc3ccco3)c(=O)n(CC(=O)c3cccc(Br)c3)c2cc1OC	30	-5	20	47*	32	44
O=C1SCC(c2ccccc2)=NN1Cc1ccccc1	-68	-7	-59*	3	3	-18
CCCc1cc(=O)[nH]c(Nc2ccc(Cl)cc2)n1	12	-6	0	-5	-29	-30
O=C(Nc1cc(Cl)ccc1Cl)c1cc(-c2ccco2)on1	25	/	-1	24	14	18
OCC(O)/C=N/Nc1nc2ccccc2s1 (stereo not drawn)	-9	/	-6	0	-2	3
Cc1cccc2sc(NC(=O)C3CCN(S(=O)(=O)c4cc([N+](=O)[O-])ccc4Cl)CC3)nc12	21	-2	25	49*	-23	37
Cc1cccc(OCCCC(=O)Nc2nccs2)c1	67*	-1	38	-1	-8	10
CN(C)C(=O)COC(=O)c1ccccc1Sc1ccccc1C#N	0	61	0	4	68*	16
Cc1cccc(-[n+]2c(C)cc(C)c3c(=O)[nH]c(=O)[nH]c32)c1	63*	/	14	2	-4	15
Fc1ccccc1N1CCN(C2CCCN(Cc3ccccc3C(F)(F)F)C2)CC1 (stereo not drawn)	-1	/	-2	0	24	13
S=C(NCc1cccnc1)Nc1ccc(Oc2ccc(Cl)cc2)cc1	10	6	-4	0	-8	-43
COc1ccc(S(=O)(=O)N(CCc2ccccc2)CC(=O)O)cc1C	-2	5	3	-4	7	19
C=CCN(CC=C)S(=O)(=O)c1ccc(NC(=S)NC(=O)/C=C/c2cccc3ccccc23)cc1	14	-11	-3	56*	-20	26
CCOC(=O)N1CCN(C(=O)C2CCC(=O)N(CCCc3ccccc3)C2)CC1 (stereo not drawn)	-10	-19	-2	/	61*	15
O=C1C(Nc2ccc(O)cc2)=C/C(=N/S(=O)(=O)c2cccs2)c2ccccc21	-94	/	-93*	/	48	10
COc1ccc(N(C(=O)c2ccco2)C(C(=O)NC2CCCC2)c2cccs2)cc1 (stereo not drawn)	66*	-3	15	6	49	12
CCc1oc2ccccc2c1C(=O)CCN1CCCCC1	46	97*	33	-3	-9	26
COc1ccc(CCn2c(N3CCOCC3)nc3c2c(=O)[nH]c(=O)n3C)cc1	5	99*	-3	-2	10	40
Cc1cccc(NC(=O)C[n+]2ccccc2)c1	-17	/	8	-5	25	2
COc1cc(/C=N/N=C2/NC(=O)C(c3ccccc3)S2)ccc1O (stereo not drawn)	-1	99*	-14	10	67*	31
C=CCN(c1ccccc1)S(=O)(=O)c1ccc(Cl)c(C(=O)OCC(=O)c2[nH]c(C)c(C(C)=O)c2C)c1	-4	-2	-4	21	5	18
SMILES	HSF-1 act	ALR H2O2 inh	HSF1 inhib	HCV core dimer	PHOSPHO1 block	AI-2 QS mod
CCOC(=O)Cn1nnnc1C(C(C)C)N(Cc1cc2c(C)cc(C)cc2[nH]c1=O)C1CCCC1 (stereo not drawn)	123*	3	86	24	-12	18
CC(=O)OCCNc1cc(Sc2nc3ccccc3[nH]2)c2nonc2c1[N+](=O)[O-]	40	96*	29	-6	-2	29
Cc1cccc(N2CCN(C(=O)c3ccc4c(c3)NC(=O)C(CSCc3ccc(F)cc3)N4)CC2C)c1 (stereo not drawn)	-6	97*	1	64*	24	10
Cc1nc2ccccc2c(=O)n1CCc1ccc(O)cc1	-3	96*	-3	-137	46	-8
Cn1c(-c2cccc([N+](=O)[O-])c2)cnc1NCc1cccc([N+](=O)[O-])c1	6	66	-5	-2	39	19
O=C(NN=Cc1cccc([N+](=O)[O-])c1)c1cccc2ccccc12	-7	/	-7	/	/	/
CCCCCCC1CC(C)(/C(C)=N/NC(N)=O)OC1=O (stereo not drawn)	-4	-9	1	-3	28	28
O=C(COc1ccc(/C=N/NC(=O)c2ccccc2O)cc1)Nc1ccc([N+](=O)[O-])cc1	/	-1	/	50*	-9	-4
Nc1cc(N)nc(SCC(=O)N2CCc3ccccc32)n1	4	-2	22	11	-2	14
NC(=O)c1ccc(NC(=O)C#Cc2ccccc2)cc1	61*	6	51	3	24	-66
Cc1ccc(NC(=O)CCN2C(=O)C3C4CCC(C4)C3C2=O)cc1[N+](=O)[O-] (stereo not drawn)	5	-1	-6	2	-138	1
CCOC(=O)/C=C(\C)N1N=C(c2ccccc2)CC1c1ccccc1 (stereo not drawn)	65*	6	35	5	30	8
COc1cc(/C=N/N=C2/C(=O)Nc3ccccc32)ccc1O	15	99*	-1	-30	-12	0
Cc1ccc(-c2nnc(Nc3ccc(O)cc3)c3ccccc23)cc1S(=O)(=O)NCCO	21	97*	1	/	29	1
COC(CN(C)C(=O)c1ccc2c(c1)NC(=O)c1ccccc1S2)OC	1	-5	1	/	42	26
COC(=O)c1cc(=O)n2c(sc3ccccc32)c1C#N	6	-5	-1	5	25	17
O=C(O)c1cc(NC(=O)c2cccc(F)c2)cc(NC(=O)c2cccc(F)c2)c1	-10	0	-6	-5	-6	-3
Cc1ccc(-c2[nH]ncc2/C=N/n2c(C)nc3ccccc3c2=O)cc1	-60	-4	-52*	6	16	23
COc1cccc(/C=N/N2CCOCC2)c1O	-41	55	-36	-6	6	7
COc1ccc(N/N=C(\C#N)C(=N)N2CCOCC2)cc1	-17	99*	-13	-8	-12	15
CC1CN(C(=O)COC(=O)c2ccc(C#N)cc2)CC(C)O1 (stereo not drawn)	5	-3	2	-6	39	4
COCCCNC(=O)CCCCCNS(=O)(=O)c1ccc(Br)cc1	30	2	9	1	-2	18
O=[N+]([O-])c1cccc(S(=O)(=O)NCc2ccncc2)c1	4	/	-2	10	32	16
O=C(c1ccc2c(c1)OCCO2)N1CCN(c2ccc([N+](=O)[O-])cc2)CC1	0	1	0	2	32	17
